Test results reported in publication PMC2943143 (Biochemical pharmacology, 2010).
Values joined by “and” are separate entries in the source; they are usually repeats but may differ in a detail not shown here. Identical values can stand only once. “Also recorded” adds a separate entry of the source.

Assays:
[1] = target: human pol γ (Homo sapiens, UniProt P54098); experiment: Pol assay, human pol γ; assay type: biochemical; conditions: 100 and 1,000 nM PGG, Fig. 1C; compared with B- and Y-family pols
Summary of the method: (§1)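 Test compound was dissolved in DMSO and sonicated 30 s. It was preincubated with enzyme (0.05 unit final) in 50 mM Tris-HCl pH 7.5, 1 mM DTT, 50% glycerol and 0.1 mM EDTA at 0 °C for 10 min. This was added to each enzyme's standard reaction mix with poly(dA)/oligo(dT)18 (A/T = 2/1) template-primer and dTTP substrate, then incubated at 37 °C for 60 min. Activity is given as % of inhibitor-free control.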

[2] = target: bovine DNase I (Bos taurus, UniProt P00639); experiment: DNase I assay; assay type: biochemical; conditions: highest tested concentration 1 μM, supplemental Fig. S1B
Summary of the method: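 Topoisomerases I and II were purified from human placenta, and DNase I came from bovine pancreas. Each activity was measured in a standard assay following the supplier's specifications.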

[3] = target: rice pol λ (Oryza sativa subsp. japonica, UniProt Q67VC8); experiment: Pol assay, rice pol λ; assay type: biochemical; conditions: supplemental Fig. S1A
Summary of the method: as §1

[4] = system: isolated nuclei; conditions: cited from earlier work
[5] = target: human telomerase (Homo sapiens, UniProt O14746); experiment: Telomerase assay; assay type: biochemical; conditions: highest tested concentration 1 μM, supplemental Fig. S1B
[6] = target: Aminopeptidase N; conditions: read-out: IC50, Aminopeptidase N; cited from earlier work
[7] = target: T7 RNA polymerase (Escherichia phage T7, UniProt P00573); experiment: T7 RNA polymerase assay; assay type: biochemical; conditions: highest tested concentration 1 μM, supplemental Fig. S1B
[8] = system: calf primase of pol α; experiment: Primase assay; assay type: biochemical; conditions: highest tested concentration 1 μM, supplemental Fig. S1B
[9] = system: human DU145 prostate cancer (PCa) xenografts; conditions: cited from earlier work
[10] = system: cauliflower pol α; experiment: Pol assay, cauliflower pol α; assay type: biochemical; conditions: supplemental Fig. S1A
Summary of the method: as §1

[11] = system: H^+, K^+- ATPase; conditions: cited from earlier work
[12] = target: rat pol β (Rattus norvegicus, UniProt P06766); experiment: Pol assay, rat pol β; assay type: biochemical; conditions: for Ki: pol β, Dixon plot
Summary of the method: as §1

[13] = target: HIV reverse transcriptase; conditions: read-out: IC50, HIV reverse transcriptase; cited from earlier work
[14] = system: HCV NS3 protease; conditions: read-out: IC50, HCV NS3 protease; cited from earlier work
[15] = system: human PCa PC-3 cells; conditions: i.p. injection, every other day, 25 mg/kg, nude mice; cited from earlier work
[16] = system: mouse Lewis lung cancer allografts; conditions: dose-dependent in the range of 4 and 20 mg/kg, syngenic mice; cited from earlier work
[17] = target: calf thymus TdT (Bos taurus, UniProt P06526); experiment: Pol assay, calf TdT; assay type: biochemical; conditions: 100 and 1,000 nM PGG, Fig. 1C
Summary of the method: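 TdT was assayed with oligo(dT)18 (3′-OH) primer and dTTP substrate. Test compound in sonicated DMSO was preincubated with 0.05 unit enzyme in 50 mM Tris-HCl pH 7.5, 1 mM DTT, 50% glycerol and 0.1 mM EDTA at 0 °C for 10 min. Reaction ran at 37 °C for 60 min. Remaining activity is expressed relative to no-inhibitor control.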

[18] = target: human pol ε (Homo sapiens, UniProt Q07864); experiment: Pol assay, human pol ε; assay type: biochemical
Summary of the method: as §1

[19] = unchanged at 30, 60 and 90 nM PGG

Sequence of human pol ε (Q07864 whole entry): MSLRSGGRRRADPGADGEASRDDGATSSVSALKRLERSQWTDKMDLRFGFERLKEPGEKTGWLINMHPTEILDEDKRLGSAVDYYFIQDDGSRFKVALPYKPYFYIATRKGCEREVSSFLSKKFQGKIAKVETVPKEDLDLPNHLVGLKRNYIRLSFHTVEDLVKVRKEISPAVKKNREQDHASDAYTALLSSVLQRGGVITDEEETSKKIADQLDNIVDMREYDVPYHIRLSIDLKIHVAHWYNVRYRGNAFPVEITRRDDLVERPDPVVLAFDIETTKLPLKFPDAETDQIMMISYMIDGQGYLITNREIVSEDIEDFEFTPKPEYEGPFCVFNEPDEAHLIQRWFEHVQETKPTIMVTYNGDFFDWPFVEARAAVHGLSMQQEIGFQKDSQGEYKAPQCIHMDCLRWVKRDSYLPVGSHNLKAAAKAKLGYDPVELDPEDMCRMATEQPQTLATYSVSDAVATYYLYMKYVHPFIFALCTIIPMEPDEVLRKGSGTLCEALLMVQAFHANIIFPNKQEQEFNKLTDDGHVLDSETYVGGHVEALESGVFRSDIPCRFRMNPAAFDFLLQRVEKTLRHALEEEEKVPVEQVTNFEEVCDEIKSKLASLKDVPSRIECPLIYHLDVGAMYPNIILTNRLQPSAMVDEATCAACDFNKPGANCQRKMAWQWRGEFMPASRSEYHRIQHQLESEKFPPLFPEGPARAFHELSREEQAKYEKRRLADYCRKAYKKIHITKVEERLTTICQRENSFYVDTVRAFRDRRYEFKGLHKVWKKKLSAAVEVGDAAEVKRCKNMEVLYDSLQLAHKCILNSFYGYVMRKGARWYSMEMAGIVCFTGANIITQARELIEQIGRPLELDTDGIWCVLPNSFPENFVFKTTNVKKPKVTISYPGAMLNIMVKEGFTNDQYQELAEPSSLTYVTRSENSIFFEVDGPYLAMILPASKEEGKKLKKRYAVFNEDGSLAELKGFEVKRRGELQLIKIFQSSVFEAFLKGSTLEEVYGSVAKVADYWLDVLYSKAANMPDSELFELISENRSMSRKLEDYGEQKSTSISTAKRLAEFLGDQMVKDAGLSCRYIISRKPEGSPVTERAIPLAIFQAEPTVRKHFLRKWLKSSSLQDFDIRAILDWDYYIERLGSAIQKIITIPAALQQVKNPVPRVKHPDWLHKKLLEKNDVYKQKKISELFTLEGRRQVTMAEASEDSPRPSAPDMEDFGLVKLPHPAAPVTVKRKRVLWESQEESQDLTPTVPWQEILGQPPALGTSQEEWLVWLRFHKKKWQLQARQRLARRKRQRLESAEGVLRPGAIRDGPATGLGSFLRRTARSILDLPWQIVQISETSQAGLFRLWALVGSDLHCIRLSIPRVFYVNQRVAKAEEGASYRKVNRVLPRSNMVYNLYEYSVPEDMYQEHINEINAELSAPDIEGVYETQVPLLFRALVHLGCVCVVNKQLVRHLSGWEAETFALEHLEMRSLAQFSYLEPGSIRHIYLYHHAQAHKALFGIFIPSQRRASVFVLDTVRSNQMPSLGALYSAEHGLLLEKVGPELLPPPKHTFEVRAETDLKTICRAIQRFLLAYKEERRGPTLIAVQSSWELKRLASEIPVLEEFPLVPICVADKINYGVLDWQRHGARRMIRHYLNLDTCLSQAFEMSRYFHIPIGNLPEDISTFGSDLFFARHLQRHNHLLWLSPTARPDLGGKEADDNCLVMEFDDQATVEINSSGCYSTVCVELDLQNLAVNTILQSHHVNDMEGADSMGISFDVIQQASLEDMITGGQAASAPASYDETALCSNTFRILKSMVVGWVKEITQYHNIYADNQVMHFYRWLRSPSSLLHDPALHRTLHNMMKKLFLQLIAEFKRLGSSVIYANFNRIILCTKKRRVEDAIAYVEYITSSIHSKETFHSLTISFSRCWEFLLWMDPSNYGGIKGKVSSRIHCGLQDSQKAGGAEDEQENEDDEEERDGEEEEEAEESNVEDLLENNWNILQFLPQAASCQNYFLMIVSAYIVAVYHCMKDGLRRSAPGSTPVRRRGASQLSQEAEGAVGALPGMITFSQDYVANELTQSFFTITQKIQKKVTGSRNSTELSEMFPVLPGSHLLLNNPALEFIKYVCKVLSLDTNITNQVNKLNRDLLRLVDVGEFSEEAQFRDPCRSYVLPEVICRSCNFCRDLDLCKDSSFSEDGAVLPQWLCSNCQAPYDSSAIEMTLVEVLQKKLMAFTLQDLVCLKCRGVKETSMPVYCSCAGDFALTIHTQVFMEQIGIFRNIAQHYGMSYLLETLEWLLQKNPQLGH
Sequence of calf thymus TdT (P06526 whole entry): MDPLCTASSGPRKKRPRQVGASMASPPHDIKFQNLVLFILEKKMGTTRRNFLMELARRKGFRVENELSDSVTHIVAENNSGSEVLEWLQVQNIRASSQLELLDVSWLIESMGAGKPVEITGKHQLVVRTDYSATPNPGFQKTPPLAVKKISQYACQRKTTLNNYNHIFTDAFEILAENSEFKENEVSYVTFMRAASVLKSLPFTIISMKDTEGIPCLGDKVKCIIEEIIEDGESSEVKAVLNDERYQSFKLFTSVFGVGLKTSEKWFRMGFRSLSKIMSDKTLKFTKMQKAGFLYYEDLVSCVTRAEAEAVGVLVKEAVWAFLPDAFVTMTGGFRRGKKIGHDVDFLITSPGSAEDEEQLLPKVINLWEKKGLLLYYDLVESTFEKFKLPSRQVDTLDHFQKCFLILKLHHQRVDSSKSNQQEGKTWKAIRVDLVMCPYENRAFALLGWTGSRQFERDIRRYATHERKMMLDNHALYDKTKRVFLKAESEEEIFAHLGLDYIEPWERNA
Sequence of bovine DNase I (P00639 23-282): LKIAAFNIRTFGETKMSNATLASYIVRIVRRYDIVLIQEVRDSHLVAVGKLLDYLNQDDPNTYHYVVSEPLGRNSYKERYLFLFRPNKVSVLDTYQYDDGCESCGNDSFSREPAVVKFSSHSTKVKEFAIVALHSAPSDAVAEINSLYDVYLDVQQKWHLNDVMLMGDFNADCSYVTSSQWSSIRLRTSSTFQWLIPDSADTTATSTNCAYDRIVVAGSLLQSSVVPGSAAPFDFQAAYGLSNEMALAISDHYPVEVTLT
Sequence of rice pol λ (Q67VC8 whole entry): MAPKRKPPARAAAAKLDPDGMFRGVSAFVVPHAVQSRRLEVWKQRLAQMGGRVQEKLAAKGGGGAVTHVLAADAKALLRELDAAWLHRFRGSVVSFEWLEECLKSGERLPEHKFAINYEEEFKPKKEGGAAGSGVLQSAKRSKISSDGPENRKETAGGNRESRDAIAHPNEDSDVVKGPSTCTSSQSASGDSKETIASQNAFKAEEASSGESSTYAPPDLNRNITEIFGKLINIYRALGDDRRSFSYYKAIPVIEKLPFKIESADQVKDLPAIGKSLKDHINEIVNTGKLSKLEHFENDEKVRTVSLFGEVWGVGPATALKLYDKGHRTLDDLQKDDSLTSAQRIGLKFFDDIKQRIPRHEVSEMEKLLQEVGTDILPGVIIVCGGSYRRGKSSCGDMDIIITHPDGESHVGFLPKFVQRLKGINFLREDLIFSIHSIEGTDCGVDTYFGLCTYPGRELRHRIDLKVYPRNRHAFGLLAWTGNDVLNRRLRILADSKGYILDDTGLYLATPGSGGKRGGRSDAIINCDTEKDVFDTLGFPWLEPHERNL
Sequence of T7 RNA polymerase (P00573 whole entry): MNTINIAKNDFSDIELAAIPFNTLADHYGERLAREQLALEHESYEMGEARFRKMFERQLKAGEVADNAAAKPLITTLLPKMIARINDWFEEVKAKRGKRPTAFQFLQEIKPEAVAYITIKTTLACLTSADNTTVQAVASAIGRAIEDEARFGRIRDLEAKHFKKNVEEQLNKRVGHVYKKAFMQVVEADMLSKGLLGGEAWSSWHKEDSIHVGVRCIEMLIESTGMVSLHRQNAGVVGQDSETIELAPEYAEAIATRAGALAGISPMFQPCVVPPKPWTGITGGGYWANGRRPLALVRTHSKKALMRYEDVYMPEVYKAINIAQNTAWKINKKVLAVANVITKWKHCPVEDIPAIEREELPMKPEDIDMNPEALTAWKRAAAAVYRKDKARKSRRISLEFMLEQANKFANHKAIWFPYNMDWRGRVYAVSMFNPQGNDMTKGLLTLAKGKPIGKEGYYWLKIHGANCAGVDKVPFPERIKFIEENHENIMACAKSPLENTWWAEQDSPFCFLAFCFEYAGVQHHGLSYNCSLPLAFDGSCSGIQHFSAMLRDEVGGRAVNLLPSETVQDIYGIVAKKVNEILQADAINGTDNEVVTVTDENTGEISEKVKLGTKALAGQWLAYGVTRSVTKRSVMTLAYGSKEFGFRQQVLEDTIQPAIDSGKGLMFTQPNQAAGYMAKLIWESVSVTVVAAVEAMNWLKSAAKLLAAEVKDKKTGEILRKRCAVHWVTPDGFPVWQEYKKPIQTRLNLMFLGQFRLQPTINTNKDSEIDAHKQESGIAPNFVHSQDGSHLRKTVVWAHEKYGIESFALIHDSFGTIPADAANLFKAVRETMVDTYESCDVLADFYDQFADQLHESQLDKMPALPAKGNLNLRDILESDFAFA

Compound: O=C(OC[C@H]1O[C@@H](OC(=O)c2cc(O)c(O)c(O)c2)[C@H](OC(=O)c2cc(O)c(O)c(O)c2)[C@@H](OC(=O)c2cc(O)c(O)c(O)c2)[C@@H]1OC(=O)c1cc(O)c(O)c(O)c1)c1cc(O)c(O)c(O)c1 [PGG, 1,2,3,4,6-penta-O-galloyl-β-D-glucose]
- inhibitory activity on pol γ (family A) [1]: lower
- effect on bovine DNase I activity [2]: did not suppress
- effect on rice pol λ activity [3]: not influenced
- inhibition of DNA replicative synthesis compared with aphidocolin [4]: superior efficacy
- effect on human telomerase activity [5]: did not suppress
- IC50 [6]: 6.5 µM
- effect on T7 RNA polymerase activity [7]: did not suppress
- effect on calf primase of pol α activity [8]: did not suppress
- in vivo growth of DU145 xenografts ([9]; daily intra-peritoneal injection 20 mg/kg body weight, nude mice): suppresses
- effect on body weight ([9]; mouse, in vivo): without evident adverse effect
- effect on cauliflower pol α activity [10]: not influenced
- Mode of Inhibition, H^+, K^+- ATPase [11]: Non-competitive for K^+
- IC50 ([11]; read-out: IC50, H^+, K^+- ATPase): 0.166 µM
- IC50 ([12]; IC50, pol β, poly(dA)/oligo(dT)18 and dTTP, 0.05 unit enzyme): 0.108 to 0.16 µM
- Ki ([12]; for the DNA template-primer): 0.0201 µM
- Ki ([12]; for the dNTP substrate): 0.0238 µM
- effect of 0.05% NP-40 on the inhibitory effect on pol β ([12]; PGG 100 nM and 200 nM, supplemental Table S1): not reversed
- Mode of Inhibition, pol β, DNA template-primer ([12]; double reciprocal plots): competitively; also recorded: Competitive for DNA template-primer
- Mode of Inhibition, pol β, dNTP ([12]; double reciprocal plots): competitively; also recorded: Competitive for dNTP
- effect of poly(rC) or BSA on the inhibitory effect on pol β ([12]; poly(rC) 50 μM, BSA 200 μg/ml): neither poly(rC) nor BSA influenced
- apparent Vmax of pol β, DNA template-primer [12, 19]: 111 pmol/h
- apparent Vmax of pol β, dNTP substrate [12, 19]: 62.5 pmol/h
- IC50 [13]: > 100 µM
- IC50 [14]: 1.6 µM
- growth of PC-3 cells inoculated into the tibia [15]: positive inhibitory efficacy
- in vivo growth of Lewis lung cancer allografts [16]: suppresses
- effect on TdT activity [17]: not affected; also recorded: not sensitive
- effect on pol ε activity ([18]; 100 and 1,000 nM PGG, Fig. 1C): significantly inhibit
- IC50 ([18]; IC50, pol ε, range stated for replicative pols (α, δ and ε) together): < 0.1 µM and 0.013 to 0.066 µM
